Source: PubChem
V1aR counter – V1a receptor agonism, counter-screen for OXTR agonists | 0.25% of 320,000 active | AID 2797 | CHO-V1R cells, Fluo-8 calcium fluorescence, agonist mode; 0% DMSO, 100% 3 nM vasopressin | activation, % at 3 µM | P37288;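 active means activation above the mean activation of all tested compounds plus 3 SD, per screening run, cut at about 20% in these data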;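 further: signal is peak over basal fluorescence ratio across a 100 second FLIPR read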
TRPML3 agonist – human mucolipin-3 channel agonism. activation, % at 3 µM. AID 1448. 0.29% of 220,000 active. HEK293 TRPML3-YFP, Fluo-8 calcium fluorescence; 100% = the carbachol control signal. Q8TDD5;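 active means activation above its plate's cutoff, the mean activation of the plate's test wells plus 3 SD, cut at about 12% in these data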;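 further: 0% = DMSO only wells and 100% = carbachol wells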
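Material: TRPML3-YFP stable HEK293 cells | Dosing: One concentration, 3 µM nominal, 0.3% DMSO | Timing: 125 s total fluorescence read per well | Technique: Fluo-8 calcium dye fluorescence, ex 470-495, em 515-575 nm | Measure: Percent activation from peak-to-basal fluorescence ratio, scaled between DMSO and carbachol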
OXTR potentiator – potentiators of human oxytocin receptor; AID 2445; P30559; 0.061% of 320,000 active; CHO-OTR cells, Fluo-8 calcium fluorescence, potentiator mode; 0% = oxytocin EC15, 100% = EC100; activation, % at 3 µM;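 active means activation above that plate's cutoff, the mean activation of tested compounds plus 3 SD, cut at about 6.6% in these data, passing the limit was not always enough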;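 further: 100% uses oxytocin at 75 nM as the full agonist control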
Target sequence (P30559 whole entry, looked up): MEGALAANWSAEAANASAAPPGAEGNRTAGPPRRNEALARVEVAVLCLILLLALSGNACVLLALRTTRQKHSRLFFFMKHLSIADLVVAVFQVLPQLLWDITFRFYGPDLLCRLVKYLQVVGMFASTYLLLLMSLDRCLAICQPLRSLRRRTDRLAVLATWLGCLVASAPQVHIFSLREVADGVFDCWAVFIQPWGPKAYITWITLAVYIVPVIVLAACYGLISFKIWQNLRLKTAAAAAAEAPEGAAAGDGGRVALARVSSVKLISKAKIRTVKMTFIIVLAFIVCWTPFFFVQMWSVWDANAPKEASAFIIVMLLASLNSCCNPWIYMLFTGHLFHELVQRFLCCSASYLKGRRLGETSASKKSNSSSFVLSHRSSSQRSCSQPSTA
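Assay system: CHO cell line stably expressing human OTR. Reagent: EC15 oxytocin agonist. Dosing: single dose, 3.0 µM nominal final compound concentration. Timing: compound 6 min at room temperature before oxytocin, 100 s read. Signal: kinetic Fluo-8 calcium fluorescence. Controls: oxytocin EC15 low and EC100 high.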
TRPN1 ag – agonists of zebrafish TRPN1 channel | HEK293 zebrafish TRPN1-YFP, Fluo-8 calcium fluorescence; 100% = response to 87 µM carbachol | activation, % at 3 µM | 0.18% of 220,000 active | AID 1424;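 active means activation above its plate's cutoff, the mean activation of test wells on that plate plus 3 SD, cut at about 19% in these data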;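 further: 0% = DMSO alone and 100% = 87 µM carbachol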
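Control set: carbachol 87 µM as high control, DMSO as low control; system: HEK293 stable line with zebrafish TRPN1-YFP; read-out: % activation versus carbachol response; detection: intracellular calcium fluorescence with Fluo-8; doses: single test compound dose, 3 µM nominal, 0.3% DMSO; schedule: dye 1 h 37 °C plus 30 min RT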
OXTR agonist – activates the human oxytocin receptor | activation, % at 3 µM | 0.32% of 320,000 active | AID 2435 | P30559 | CHO-OTR cells, Fluo-8 calcium fluorescence; normalized: DMSO 0%, oxytocin 100%;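 active means activation above the mean of all tested compounds plus 3 SD, cutoff set per screening run, cut at about 20% in these data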;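 further: peak over basal fluorescence ratio from a 100 s FLIPR kinetic read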
OXTR pot cf – confirmation of human oxytocin receptor potentiators; 180 tested, under 10 active; shares compounds with OXTR potentiator; activation, % at 3 µM; CHO-OTR cells, Fluo-8 calcium fluorescence, potentiation; scaled from low-dose to maximal oxytocin;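 active means mean percent activation over triplicates above a cutoff set from solvent-only control plates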;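 further: compounds tested in the presence of an EC15 dose of oxytocin; 0% = EC15 oxytocin with DMSO and 100% = EC100 oxytocin with DMSO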
* hit, by the source's call; . = not tested or not shown. The list is not random: actives were taken first. Their share in the collection is about 0.58%.

SMILES | V1aR counter | TRPML3 agonist | OXTR potentiator | TRPN1 ag | OXTR agonist | OXTR pot cf
Cc1ccc(C)c(C(=O)OCC(=O)N(C)c2ccccc2)c1 | 0.0 | . | -1.7 | . | -1.4 | .
CN(C(=O)CSc1nnnn1C)C1(C#N)CCCCC1 | 0.6 | . | -4.3 | . | 0.3 | .
CCOc1ccc(CNC(=O)C2CCN(c3nn4c(=O)cc(C)nc4s3)CC2)cc1 | 12.4 | . | -6.0 | . | -2.3 | .
CCOc1ccc(OCC)c(Nc2cc(C)nc3ncnn23)c1 | -0.4 | -0.7 | 16.3* | 0.0 | -0.7 | -6.9
C[C@H](CO)N1C[C@H](C)[C@@H](CN(C)Cc2ccncc2)Oc2c(NS(=O)(=O)c3cccs3)cccc2C1=O | 0.7 | . | 3.3 | . | 0.4 | .
CCN1CCCC1CNC(=O)C(=O)Nc1cccc(OC)c1 (stereo unspecified) | 0.8 | 0.4 | 13.4* | 1.1 | 1.6 | -4.1
Cc1cc(C(=O)N2CCN(CCc3ccccc3)CC2)no1 | -0.5 | 0.4 | 10.3* | 0.3 | 1.0 | -2.5
CCN(CC(=O)Nc1ccccc1OC)C(=O)c1cc(S(=O)(=O)N2CCCCCC2)ccc1OC | -1.5 | . | -5.6 | . | -1.6 | .
CCOc1ccc(NC(=O)Cc2ccc(NC3=NC4CS(=O)(=O)CC4S3)cc2)cc1 (stereo unspecified) | -0.7 | . | -7.8 | . | -0.8 | .
O=C(/C=C/c1cccs1)Nc1ccc([N+](=O)[O-])cc1 | 2.7 | 0.9 | -13.2 | 8.7 | 0.9 | .
N#C/C(=C\c1ccc(N2CCCCC2)o1)C(N)=O | 7.1 | 3.6 | -2.5 | 4.2 | 3.3 | .
O=C(OC(C(=O)NCc1ccccc1)c1ccccc1)c1ccco1 (stereo unspecified) | -1.0 | . | 13.8* | . | -0.3 | -1.8
Cc1ccc(S(=O)(=O)C2(C(=O)NC3CCCCC3C)CC2)cc1 (stereo unspecified) | -1.5 | -0.4 | 17.3* | -2.5 | -1.3 | -8.3
Cc1coc2c(C)c3oc(=O)c(CCC(=O)NCCCN4CCCC4=O)c(C)c3cc12 | -1.0 | . | 12.4* | . | 0.1 | -4.3
CCOc1ccc(C(=O)Nc2nnc(SCC(=O)NCC3CCCO3)s2)cc1OCC (stereo unspecified) | 0.7 | . | 10.7* | . | 1.3 | -0.1
CCN(c1ccccc1)S(=O)(=O)c1cc2c(cc1C)N(C)CCO2 | -0.9 | . | -9.4 | . | -1.6 | .
Cc1ccc(C)c(S(=O)(=O)N2CCC(c3nc4c(nnn4Cc4ccc5c(c4)OCCO5)c(=O)[nH]3)CC2)c1 | 2.1 | . | -5.5 | . | -0.5 | .
COc1ccc2nc(NC(=O)CSc3nc(SC)ns3)sc2c1 | 1.1 | 0.4 | -3.5 | -0.3 | -0.7 | .
CCOc1ccc(NC(=O)c2ccc3c(c2)N(Cc2ccc(F)cc2)C(=O)CS3=O)cc1 (stereo unspecified) | -0.8 | -0.3 | 12.4* | 2.1 | -0.6 | -2.6
COc1ccc(C(=O)NNC(=S)NC(=O)/C=C/c2cccs2)cc1 | 1.2 | -0.4 | -7.4 | 2.2 | 3.3 | .
Cc1cc(Br)ccc1NC(=O)C1CCN(C(=O)c2ccco2)CC1 | 0.5 | . | 1.4 | . | 0.6 | .
CCN1C(=O)N(CC)c2cccc3cccc1c23 | -1.4 | . | 11.4* | . | -2.3 | -3.7
COc1cc(SC)ccc1C(=O)NCCCOC(C)C | 0.5 | 0.2 | 11.3* | -1.2 | -0.3 | -6.8
O=C(NC(Cc1cccc(F)c1)C(=O)O)C1CCCCC1 (stereo unspecified) | 0.6 | . | 8.1* | . | 0.6 | -10.1
CCCN1CCN(C(=O)Cn2nc(CC)n3c(cc4sccc43)c2=O)CC1 | 0.3 | . | 1.1 | . | 0.4 | .
SMILES | V1aR counter | TRPML3 agonist | OXTR potentiator | TRPN1 ag | OXTR agonist | OXTR pot cf
CCn1cc(C(=O)NCC(OC)OC)c(=O)c2cc(S(=O)(=O)N3CCOCC3)ccc21 | 0.8 | . | 12.7* | . | 1.2 | -6.5
COc1ccc(NC(=O)Cc2ccccc2)cn1 | 1.9 | 0.8 | -3.2 | 1.8 | 1.5 | .
CCN(C(=S)NC(=O)CCc1ccccc1)c1ccccc1 | 0.6 | 0.5 | 12.0* | 2.1 | 0.2 | -2.7
CN(CC(=O)NCc1ccncc1)S(=O)(=O)c1ccc(F)cc1 | 1.1 | 0.6 | 11.8* | 0.4 | 0.2 | -3.7
O=S(=O)(c1ccc(S(=O)(=O)N2CCOCC2)cc1)N1CCCC1 | 2.1 | -0.8 | 12.3* | 0.5 | 1.6 | -4.3
Cc1oc2cc(O)ccc2c(=O)c1-c1ccccc1 | 0.9 | 0.2 | 1.8 | -0.5 | 1.2 | .
CCc1ccc(NC(=S)Nc2ccc(S(=O)(=O)Nc3ncccn3)cc2)cc1 | 0.1 | 0.0 | -2.5 | 0.1 | 0.9 | .
COc1ccc(N2CCN(C(=O)C3CCN(S(=O)(=O)c4ccc5c(c4)oc(=O)n5C)CC3)CC2)cc1 | 1.1 | . | 12.7* | . | 2.2 | -4.6
CC[C@@]1(O)C(=O)OCc2c1cc1n(c2=O)Cc2cc3c(N)cccc3nc2-1 | 0.2 | . | 14.6* | . | -0.4 | -3.1
Cc1ccc(NC(=O)CCS(=O)(=O)c2ccccc2)cc1S(=O)(=O)N1CCOCC1 | 1.2 | 0.5 | 11.4* | 0.2 | 2.3 | -0.8
COc1ccc(CNC(=O)[C@H](C)NC(=O)C2CC(=O)N(c3ccc4c(c3)OCO4)C2)cc1 (stereo partly specified) | -0.3 | . | 13.7* | . | -0.5 | -1.1
CCc1ccc(NC(=O)Cc2ccc(NC3=NC4CS(=O)(=O)CC4S3)cc2)cc1 (stereo unspecified) | 0.4 | . | 8.3* | . | 0.2 | -4.2
Cc1ccc(NC(=O)CCc2ccccc2)cc1S(=O)(=O)N1CCOCC1 | 1.1 | . | -4.0 | . | 1.9 | .
COc1cc(/C=C2/S/C(=N/S(=O)(=O)c3ccccc3)NC2=O)c([N+](=O)[O-])cc1OC | -0.3 | 0.4 | -12.6 | -0.8 | -0.7 | .
CCOC(=O)c1cnc2cc(-c3ccc(C)cc3)nn2c1-c1ccccc1 | 1.4 | 0.4 | 14.1* | 0.7 | 1.9 | -10.9
